The text below walks through data of ChEMBL document CHEMBL1143425, “Paradoxical growth effect of caspofungin observed on biofilms and planktonic cells of five different Candida species” (2007).

Experiment [1] has as its system Candida tropicalis. The experiment in a line: Antimicrobial activity against Candida tropicalis BR-A14 grown as planktonic cell assessed as concentration producing paradoxical growth after 48 hrs by XTT reduction assay. The class given is functional. An outline of the steps:
(§1)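 Planktonic broth microdilution followed CLSI M27-A2, with caspofungin dissolved in water. After 48 h, XTT-menadione was added to each well and plates were incubated 1 h at 35°C in the dark. Cells were pelleted by centrifugation and the supernatant was read at 490 nm. MIC was the lowest concentration giving a 50% drop in metabolic activity versus the drug-free control. PG was ≥20% of drug-free activity above the MIC.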
On the technique in general: Tetrazolium assays rely on reduction of a dye to a coloured formazan, in cell work by metabolically active cells.

Experiment [2] concerns Candida albicans. The experiment in a line: Antimicrobial activity against Candida albicans BR-A7 grown as planktonic cell assessed as paradoxical growth after 48 hrs by XTT reduction assay. It counts as functional, organism-based. An outline of the steps: (§2)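 Planktonic cells were tested by CLSI M27-A2 broth microdilution with caspofungin in water, incubated 48 h. XTT-menadione was added to each well, plates were held 1 h at 35°C in the dark and centrifuged, and supernatant absorbance was read at 490 nm. MIC was defined as 50% decrease in metabolic activity versus drug-free control. PG was defined as ≥20% of control activity at concentrations above MIC.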

For experiment [3], the system named is Candida tropicalis. The experiment can be described thus: Effect on morphology in Candida tropicalis grown as biofilm assessed as inhibition of hyphae and pseudohyphae at 8 ug/ml after 48 hrs. The class given is functional, organism-based. An outline of the steps: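 Overnight RPMI 1640 cultures (MOPS, pH 7.0) were washed and set to about 1 × 10^7 cells/ml, then attached to polystyrene wells for 1.5 h at 37°C at 75 rpm. After 24 h biofilm growth, wells were washed and given doubling caspofungin dilutions (2–1,024 μg/ml in RPMI) for 48 h at 35°C at 75 rpm. Biofilms were viewed in situ by inverted light microscopy at ×200 alongside drug-free wells.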

The test system of experiment [4] is Candida metapsilosis. The experiment can be described thus: Antimicrobial activity against Candida metapsilosis BR-A41 grown as biofilm after 48 hrs by XTT reduction assay. It counts as functional. The conditions noted are these: Lodderomyces metapsilosis. An outline of the steps: (§3)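 Sabouraud-grown cells were shaken overnight (18 h, 120 rpm, 35°C) in RPMI 1640 with MOPS at pH 7.0, then washed and set at ~1 × 10^7 cells/ml. Attachment lasted 1.5 h at 37°C, and growth ran 24 h before challenge. Caspofungin was added in RPMI at 2–1,024 μg/ml (10 doublings) for 48 h at 35°C with shaking. XTT-menadione was read at 490 nm after 1 h at 35°C in the dark, with blank wells subtracted. MIC was taken as 50% reduction versus drug-free wells, and PG as >50% of control above MIC. Assays were run in duplicate.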

The test system of experiment [5] is Candida orthopsilosis. The experiment in a line: Antimicrobial activity against Candida orthopsilosis BR-A38 grown as biofilm assessed as paradoxical growth after 48 hrs by XTT reduction assay. The class given is functional, organism-based. An outline of the steps: as §3
The test system of experiment [6] is Candida parapsilosis. The experiment can be described thus: Antimicrobial activity against Candida parapsilosis BR-A26 grown as planktonic cell after 48 hrs by XTT reduction assay. The class given is functional. The conditions noted are these: Lodderomyces parapsilosis. In short, it runs like this:
(§4)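 Planktonic broth microdilution followed CLSI M27-A2, with caspofungin dissolved in water. After 48 h, XTT-menadione was added to the wells and plates were kept 1 h at 35°C in the dark. Plates were then centrifuged and supernatant A490 was read. MIC was the lowest concentration giving a 50% decrease in metabolic activity versus drug-free control. Paradoxical growth was defined as ≥20% of control activity above the MIC.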

In experiment [7] the test system is Candida orthopsilosis. The experiment can be described thus: Effect on morphology in Candida orthopsilosis grown as biofilm assessed as rounding and clumping at 32 ug/ml after 48 hrs. The class given is functional, organism-based. In short, it runs like this:
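Biofilms formed in RPMI 1640 wells were exposed to caspofungin for 48 h and compared with drug-free control wells. Wells were examined in the plate under an inverted light microscope at ×200 and photographed.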

The subject of experiment [8] is Candida parapsilosis. The experiment in a line: Antimicrobial activity against Candida parapsilosis BR-A28 grown as planktonic cell assessed as paradoxical growth after 48 hrs by XTT reduction assay. It counts as functional, organism-based. An outline of the steps:
as §1

In experiment [9] the test system is Candida orthopsilosis. The experiment can be described thus: Antimicrobial activity against Candida orthopsilosis BR-A35 grown as planktonic cell assessed as paradoxical growth after 48 hrs by XTT reduction assay. It counts as functional, organism-based. In short, it runs like this:
as §2

Experiment [10] has as its system Candida metapsilosis. The experiment in a line: Antimicrobial activity against Candida metapsilosis BR-A44 grown as planktonic cell assessed as paradoxical growth after 48 hrs by XTT reduction assay. It counts as functional, organism-based. In short, it runs like this: as §2
The test system of experiment [11] is Candida orthopsilosis. The experiment in a line: Antimicrobial activity against Candida orthopsilosis BR-A33 grown as planktonic cell assessed as paradoxical growth after 48 hrs by XTT reduction assay. It counts as functional, organism-based. An outline of the steps: as §2
Experiment [12] relates to Candida tropicalis. The experiment can be described thus: Antimicrobial activity against Candida tropicalis BR-A14 grown as planktonic cell after 48 hrs by XTT reduction assay. It counts as functional. An outline of the steps: as §1
Experiment [13] relates to Candida metapsilosis. The experiment can be described thus: Antimicrobial activity against Candida metapsilosis BR-A41 grown as biofilm assessed as concentration producing paradoxical growth after 48 hrs by XTT reduction assay. It counts as functional. An outline of the steps: as §3
Experiment [14] deals with Candida albicans. The experiment can be described thus: Effect on morphology in Candida albicans grown as planktonic cells assessed as inhibition of hyphae and pseudohyphae at 16 ug/ml after 48 hrs. It counts as functional, organism-based. An outline of the steps: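 Cells were taken from caspofungin-containing and drug-free wells of the planktonic broth microdilution test after 48 h. They were examined by light microscopy at ×400.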

Experiment [15] relates to Candida orthopsilosis. The experiment in a line: Antimicrobial activity against Candida orthopsilosis BR-A39 grown as biofilm assessed as concentration producing paradoxical growth after 48 hrs by XTT reduction assay. The class given is functional. An outline of the steps:
as §3

In experiment [16] the test system is Candida tropicalis. The experiment can be described thus: Antimicrobial activity against Candida tropicalis BR-A18 grown as biofilm assessed as paradoxical growth after 48 hrs by XTT reduction assay. The class given is functional, organism-based. An outline of the steps:
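Clinical isolates were grown overnight (18 h, 35°C, 120 rpm) in RPMI 1640 with MOPS, pH 7.0, then washed and set to ~1 × 10^7 cells/ml. Cells attached for 1.5 h at 37°C, 75 rpm, then biofilms grew 24 h. Caspofungin was given as doubling dilutions of 2–1,024 μg/ml for 48 h at 35°C, 75 rpm. Read-out was XTT-menadione in PBS, 1 h at 35°C in the dark, A490, cell-free blank subtracted. MIC was a 50% drop in activity versus drug-free; PG was >50% of control above MIC. Run in duplicate.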

Experiment [17] relates to Candida orthopsilosis. The experiment can be described thus: Antimicrobial activity against Candida orthopsilosis BR-A35 grown as biofilm after 48 hrs by XTT reduction assay. It counts as functional. The conditions noted are these: Lodderomyces orthopsilosis. An outline of the steps: (§5)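 Isolates were grown on Sabouraud agar (30°C, 24 h), then overnight in RPMI 1640 with MOPS, pH 7.0, at 35°C with shaking. Cells were washed and set to ~1 × 10^7 cells/ml, attached 1.5 h at 37°C, and grown 24 h. Biofilms were then exposed to caspofungin in 10 twofold dilutions (2–1,024 μg/ml) for 48 h at 35°C with shaking. Read-out was XTT-menadione, 1 h, 35°C, dark, A490, cell-free blank subtracted. MIC was the 50% drop in activity versus drug-free control. Tested in duplicate.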

The test system of experiment [18] is Candida orthopsilosis. The experiment in a line: Antimicrobial activity against Candida orthopsilosis BR-A32 grown as planktonic cell assessed as paradoxical growth after 48 hrs by XTT reduction assay. It counts as functional, organism-based. In short, it runs like this:
as §2

For experiment [19], the system named is Candida orthopsilosis. The experiment in a line: Antimicrobial activity against Candida orthopsilosis BR-A35 grown as planktonic cell after 48 hrs by XTT reduction assay. It counts as functional. The conditions noted are these: Lodderomyces orthopsilosis. An outline of the steps:
as §2

Experiment [20] concerns Candida metapsilosis. The experiment in a line: Antimicrobial activity against Candida metapsilosis BR-A42 grown as biofilm assessed as concentration producing paradoxical growth after 48 hrs by XTT reduction assay. The class given is functional. An outline of the steps:
as §3

Experiment [21] has as its system Candida parapsilosis. The experiment can be described thus: Antimicrobial activity against Candida parapsilosis BR-A30 grown as planktonic cell after 48 hrs by XTT reduction assay. The class given is functional. The conditions noted are these: Lodderomyces parapsilosis. An outline of the steps: as §4
Experiment [22] deals with Candida parapsilosis. The experiment can be described thus: Antimicrobial activity against Candida parapsilosis 22019 grown as planktonic cell after 48 hrs by XTT reduction assay. It counts as functional. The conditions noted are these: Lodderomyces parapsilosis, 22019, 48 h. An outline of the steps:
as §4

For experiment [23], the system named is Candida tropicalis. The experiment in a line: Antimicrobial activity against Candida tropicalis BR-A20 grown as biofilm after 48 hrs by XTT reduction assay. It counts as functional. An outline of the steps:
as §5

≈ marks a conversion by molar mass, not a printed value. Calls of active or inactive are those of the source.

Turning to `CC[C@H](C)C[C@H](C)CCCCCCCCC(=O)N[C@H]1C[C@@H](O)[C@@H](NCCN)NC(=O)[C@@H]2[C@@H](O)CCN2C(=O)[C@H]([C@H](O)CCN)NC(=O)[C@H]([C@H](O)[C@@H](O)c2ccc(O)cc2)NC(=O)[C@@H]2C[C@@H](O)CN2C(=O)[C@H]([C@@H](C)O)NC1=O` [CASPOFUNGIN], the Activity was 8 µg/mL in experiment [1], 16 µg/mL in experiment [13], 32 µg/mL in [15] and 32 µg/mL in [20]. Moreover, the outcome in experiment [2], in [3], in [5], in [7], in experiment [14] and in [16] was Active. Besides, the MIC in experiment [4] was 2 µg/mL (≈ 1.83 µM); in [6], 2 µg/mL (≈ 1.83 µM); in [12] it was 0.5 µg/mL (≈ 0.457 µM); in experiment [17] it was 2 µg/mL (≈ 1.83 µM); in [19], 1 µg/mL (≈ 0.915 µM); in experiment [21] it was 2 µg/mL (≈ 1.83 µM). In addition, the MIC in experiment [22] and in experiment [23] was 2 µg/mL (≈ 1.83 µM) each time. For the same compound, the result in [8], in experiment [9], in [10], in experiment [11] and in experiment [18] was inactive.
